Laboratory results: ChEMBL document CHEMBL2169747, “Synthesis and biological properties of highly sequence-specific-alkylating N-methylpyrrole-N-methylimidazole polyamide conjugates” (J Med Chem, 2012)
Active and inactive are the calls of the source. The calls are words filed in the database; no cut-off is given here.

Experiments:
A549 [1] = experiment: Downregulation of TCF12 gene expression in human A549 cells at 100 nM after 12 hrs by microarray analysis relative to control; type: functional
Procedure, shortened: (§1)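 A549 cells (RPMI-1640, 10% heat-inactivated FBS, penicillin/streptomycin, 37 °C, 5% CO2) seeded at 4 × 10^5 per 60 mm dish. Exposed 12 h to conjugate at 21, 26, 34 or 100 nM in medium with 0.1% DMSO, against 0.1% DMSO control. Whole-genome (~25 000 genes) expression profiled by microarray.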

A549 [2] = experiment: Downregulation of EFA6R gene expression in human A549 cells at 100 nM after 12 hrs by microarray analysis relative to control; type: functional
Procedure, shortened: (§2)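 A549 cells, 4 × 10^5 per 60 mm dish, were exposed to conjugate for 12 h in medium with 0.1% DMSO; vehicle control was 0.1% DMSO. Whole human genome (~25 000 genes) expression was profiled by microarray and expression compared with the control.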

A549 [3] = experiment: Upregulation of MDM2 gene expression in human A549 cells at 100 nM after 12 hrs by microarray analysis relative to control; type: functional
Procedure, shortened: (§3)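 4 ×10^5 A549 cells seeded per 60 mm dish and treated 12 h with conjugate (21, 26, 34 or 100 nM) in medium; control medium contained 0.1% DMSO, with conjugates added as 0.1% DMSO solutions. Whole human genome (~25 000 genes) expression profiled by microarray against the DMSO control. A549 culture: RPMI-1640 with 10% heat-inactivated FBS, penicillin/streptomycin, 37 °C, 5% CO2.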

Nucleic Acid = experiment: Induction of 208-bp PCR fragment DNA cleavage at 10 to 200 nM after 12 h by PAGE analysis
A549 [4] = experiment: Downregulation of SUPT3H gene expression in human A549 cells at 100 nM after 12 hrs by microarray analysis relative to control; type: functional; procedure, shortened: as §1
A549 [5] = experiment: Downregulation of GULP1 gene expression in human A549 cells at 100 nM after 12 hrs by microarray analysis relative to control; type: functional; procedure, shortened: as §2
A549 [6] = experiment: Downregulation of NP_653244.1 gene expression in human A549 cells at 100 nM after 12 hrs by microarray analysis relative to control; type: functional; procedure, shortened: as §1
A549 [7] = experiment: Downregulation of PDE7B gene expression in human A549 cells at 100 nM after 12 hrs by microarray analysis relative to control; type: functional; procedure, shortened: as §1
A549 [8] = experiment: Upregulation of NPPC gene expression in human A549 cells at 100 nM after 12 hrs by microarray analysis relative to control; type: functional; procedure, shortened: as §3
A549 [9] = experiment: Upregulation of HES2 gene expression in human A549 cells at 100 nM after 12 hrs by microarray analysis relative to control; type: functional; procedure, shortened: as §3
A549 [10] = experiment: Upregulation of BBC3 gene expression in human A549 cells at 100 nM after 12 hrs by microarray analysis relative to control; type: functional; procedure, shortened: as §1
A549 [11] = experiment: Upregulation of BTG2 gene expression in human A549 cells at 100 nM after 12 hrs by microarray analysis relative to control; type: functional; procedure, shortened: as §1
A549 [12] = experiment: Downregulation of PTPRK gene expression in human A549 cells at 100 nM after 12 hrs by microarray analysis relative to control; type: functional; procedure, shortened: as §1
A549 [13] = experiment: Upregulation of CDKN1A gene expression in human A549 cells at 100 nM after 12 hrs by microarray analysis relative to control; type: functional; procedure, shortened: as §3
SK-N-SH = experiment: Cytotoxicity against human SK-N-SH cells assessed as cell growth inhibition after 48 hrs by microplate reader analysis; type: functional, cell-based
Procedure, shortened: (§4)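 Medium was RPMI-1640 for EBC-1, A549 and DU145, and DMEM for PC-3, SK-N-SH and K562. Both media had 10% heat-inactivated FBS plus penicillin/streptomycin; cells were kept at 37 °C, 5% CO2. Cells were seeded at 5000/well and given compound from DMSO stock (final 0.1% DMSO) for 48 h. Viability was read by WST-8 colorimetry, absorbance at 450 and 600 nm, and IC50 determined.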

A549 [14] = experiment: Downregulation of NP_112224.1 gene expression in human A549 cells at 100 nM after 12 hrs by microarray analysis relative to control; type: functional; procedure, shortened: as §2
A549 [15] = experiment: Upregulation of FDXR gene expression in human A549 cells at 100 nM after 12 hrs by microarray analysis relative to control; type: functional; procedure, shortened: as §3
DU-145 = experiment: Cytotoxicity against human DU145 cells assessed as cell growth inhibition after 48 hrs by microplate reader analysis; type: functional, cell-based; details: DU-145, 48 h; procedure, shortened: as §4
A549 [16] = experiment: Downregulation of Q8TC78 gene expression in human A549 cells at 100 nM after 12 hrs by microarray analysis relative to control; type: functional; procedure, shortened: as §1
A549 [17] = experiment: Downregulation of NCOA1 gene expression in human A549 cells at 100 nM after 12 hrs by microarray analysis relative to control; type: functional; procedure, shortened: as §2
A549 [18] = experiment: Upregulation of RRAD gene expression in human A549 cells at 100 nM after 12 hrs by microarray analysis relative to control; type: functional; procedure, shortened: as §3
K562 = experiment: Cytotoxicity against human K562 cells assessed as cell growth inhibition after 48 hrs by microplate reader analysis; type: functional, cell-based; details: K562, 48 h; procedure, shortened: as §4
A549 [19] = experiment: Downregulation of FUT8 gene expression in human A549 cells at 100 nM after 12 hrs by microarray analysis relative to control; type: functional; procedure, shortened: as §2
A549 [20] = experiment: Downregulation of FAF1 gene expression in human A549 cells at 100 nM after 12 hrs by microarray analysis relative to control; type: functional; procedure, shortened: as §2
A549 [21] = experiment: Downregulation of XRCC4 gene expression in human A549 cells at 100 nM after 12 hrs by microarray analysis relative to control; type: functional; procedure, shortened: as §1
A549 [22] = experiment: Cytotoxicity against human A549 cells assessed as cell growth inhibition after 48 hrs by microplate reader analysis; type: functional, cell-based; details: A549, 48 h; procedure, shortened: as §4
A549 [23] = experiment: Downregulation of NP_060504.1 gene expression in human A549 cells at 100 nM after 12 hrs by microarray analysis relative to control; type: functional; procedure, shortened: as §2
A549 [24] = experiment: Upregulation of GADD45A gene expression in human A549 cells at 100 nM after 12 hrs by microarray analysis relative to control; type: functional; procedure, shortened: as §3
[25] = Cytotoxicity against human EBC1 cells assessed as cell growth inhibition after 48 hrs by microplate reader analysis; type: functional, cell-based; details: EBC-1, 48 h; procedure, shortened: as §4
A549 [26] = experiment: Downregulation of NP_056993.2 gene expression in human A549 cells at 100 nM after 12 hrs by microarray analysis relative to control; type: functional; procedure, shortened: as §2
A549 [27] = experiment: Downregulation of DYM gene expression in human A549 cells at 100 nM after 12 hrs by microarray analysis relative to control; type: functional; procedure, shortened: as §2
PC-3 = experiment: Cytotoxicity against human PC3 cells assessed as cell growth inhibition after 48 hrs by microplate reader analysis; type: functional, cell-based; details: PC-3, 48 h; procedure, shortened: as §4
A549 [28] = experiment: Downregulation of RPS6KC1 gene expression in human A549 cells at 100 nM after 12 hrs by microarray analysis relative to control; type: functional; procedure, shortened: as §1
A549 [29] = experiment: Downregulation of SEMA3A gene expression in human A549 cells at 100 nM after 12 hrs by microarray analysis relative to control; type: functional; procedure, shortened: as §1
A549 [30] = experiment: Downregulation of UVRAG gene expression in human A549 cells at 100 nM after 12 hrs by microarray analysis relative to control; type: functional; procedure, shortened: as §1
A549 [31] = experiment: Downregulation of ELP4 gene expression in human A549 cells at 100 nM after 12 hrs by microarray analysis relative to control; type: functional; procedure, shortened: as §2
A549 [32] = experiment: Upregulation of U124 gene expression in human A549 cells at 100 nM after 12 hrs by microarray analysis relative to control; type: functional; procedure, shortened: as §3

CC(=O)Nc1cn(C)c(C(=O)Nc2cn(C)c(C(=O)Nc3cc(C(=O)NCCC(=O)Nc4cc(C(=O)NCCCC(=O)Nc5cn(C)c(C(=O)NCCC(=O)Nc6cc(C(=O)Nc7ccc8[nH]c(C(=O)N9CC(CCl)c%10c9cc(O)c9ccccc%109)cc8c7)n(C)c6)n5)n(C)c4)n(C)c3)n2)n1 (racemic)
fold change (FC) (A549 [1]): 0.074 | fold change (FC) (A549 [2]): 0.058 | fold change (FC) (A549 [3]): 15.6 | Activity (Nucleic Acid): Active | fold change (FC) (A549 [4]): 0.052 | fold change (FC) (A549 [5]): 0.062 | fold change (FC) (A549 [6]): 0.061 | fold change (FC) (A549 [7]): 0.064 | fold change (FC) (A549 [8]): 10.5 | fold change (FC) (A549 [9]): 19.2 | fold change (FC) (A549 [10]): 10.7 | fold change (FC) (A549 [11]): 13 | fold change (FC) (A549 [12]): 0.026 | fold change (FC) (A549 [13]): 9 | IC50 (SK-N-SH): 129 nM | fold change (FC) (A549 [14]): 0.058 | fold change (FC) (A549 [15]): 8.2 | IC50 (DU-145): 11.2 nM | fold change (FC) (A549 [16]): 0.056 | fold change (FC) (A549 [17]): 0.068 | fold change (FC) (A549 [18]): 11.2 | IC50 (K562): 15.5 nM | fold change (FC) (A549 [19]): 0.035 | fold change (FC) (A549 [20]): 0.071 | fold change (FC) (A549 [21]): 0.067 | IC50 (A549 [22]): 100 nM | fold change (FC) (A549 [23]): 0.068 | fold change (FC) (A549 [24]): 8.3 | IC50 [25]: 550 nM | fold change (FC) (A549 [26]): 0.076 | fold change (FC) (A549 [27]): 0.08 | IC50 (PC-3): 29.5 nM | fold change (FC) (A549 [28]): 0.038 | fold change (FC) (A549 [29]): 0.063 | fold change (FC) (A549 [30]): 0.066 | fold change (FC) (A549 [31]): 0.045 | fold change (FC) (A549 [32]): 10.3
